24 compounds from PubChem BioAssay AID651654 (Broad Institute, 2012) can be followed below.

The structures appear in SMILES notation. Screen size: about 360,000 compounds; about 740 (0.21%) were called active. This excerpt belongs to a sample that is enriched for actives. Values without a mark were called inactive.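 How the source made its calls: active means mean lysis activity across replicates of at least 80%, whatever share of replicates individually reach that level; inactive means mean lysis activity below 80%.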

The nature of the assay: Cryptococcus neoformans cell lysis inducers, primary screen, AK release luminescence, single concentration (AID 651654). Particulars: C. neoformans lysis, adenylate kinase release luminescence, 4 h; at 15 µM; hits give high values; normalised: neutral wells 0, clomiphene wells 100. In a few lines:
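Signal: Adenylate kinase release luminescence | Assay system: Log-phase Cryptococcus neoformans yeast cells | Input: Cells at 5 × 10^6 per mL | Buffer or medium: Fresh YPD growth medium | Compound: Single dose | Schedule: Static 4 h at 37 °C with compound, 1 h detection | Controls: Clomiphene | Read-out: Luminescence rise reflecting yeast cell lysis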
On to `C[C@@H]1CCCCO[C@H](CN(C)S(C)(=O)=O)[C@@H](C)CN([C@H](C)CO)C(=O)c2cc(NC(=O)Nc3ccc4c(c3)OCO4)ccc2O1`, for which the lysis activity was 50.4%.

Turning to `COc1ccc(S(=O)(=O)N(C)C[C@H]2Oc3ccc(NC(=O)Nc4c(C)noc4C)cc3C(=O)N([C@H](C)CO)C[C@H]2C)cc1`, the lysis activity is -3.44%.

Consider `Cc1cccc(CN(C)C[C@@H]2OCc3cn(nn3)CCCC(=O)N([C@@H](C)CO)C[C@H]2C)c1`, for which the lysis activity is -1.37%.

Take `CO[C@@H]1CN(C)C(=O)c2cc(NC(=O)Nc3ccc(F)cc3)ccc2OC[C@@H](C)NC[C@@H]1C`: the lysis activity is -3.48%.

In the case of `COCC(=O)Nc1ccc2c(c1)C(=O)N(C)[C@@H]1CC[C@@H](CC(=O)NCc3cccc(F)c3)O[C@@H]1CO2`, the lysis activity is 1.56%.

On to `COC(=O)C[C@@H]1CC[C@@H]2[C@H](COc3ccc(NC(=O)Nc4cccc(F)c4)cc3C(=O)N2C)O1`, for which the lysis activity was 5.11%.

For the compound `COc1ccc(C#Cc2cnc3c(c2)C(=O)N([C@@H](C)CO)C[C@H](C)[C@@H](CN(C)CC2CCOCC2)O3)cc1`, the lysis activity is 0.473%.

`C/C=C/c1ccc([C@H]2[C@@H](CNC(=O)NC(C)C)N(C(=O)C3CCC3)[C@H]2CO)cc1`: the lysis activity is -1.4%.

As for `CCC(=O)N(C)C[C@@H]1Oc2ncc(C#CCc3ccccc3)cc2C(=O)N([C@H](C)CO)C[C@H]1C`, the lysis activity was 1.55%.

Take `O=C(C[C@H]1C=C[C@H](NS(=O)(=O)c2ccc(F)cc2)[C@H](CO)O1)NCc1ccncn1`: the lysis activity is -3.14%.

For the compound `CC(C)NC(=O)N(C)C[C@H]1Oc2cc(-c3cncnc3)ccc2S(=O)(=O)N([C@@H](C)CO)C[C@H]1C`, the lysis activity is -2.43%.

Turning to `Cc1ccc(S(=O)(=O)N[C@H]2CC[C@@H](CC(=O)NCCCN(C)C)O[C@H]2CO)cc1`, the lysis activity was -1.04%.

On to `C[C@@H]1CN([C@H](C)CO)C(=O)c2cc(NC(=O)CCCCCC(=O)Nc3ccccc3N)ccc2O[C@@H]1CN(C)Cc1ccncc1`, for which the lysis activity is 0.608%.

For `COc1ccc(C2=Nc3ccccc3NC(=O)C2N(C(=O)c2cc3ccccc3[nH]2)c2ccccc2)cc1` (stereo not drawn), the lysis activity was 101% (active).

On to `C/C=C/c1ccc2c(c1)O[C@@H](CN(C)C(=O)NC1CCCC1)[C@@H](C)CN([C@H](C)CO)S2(=O)=O`, for which the lysis activity was -13.9%.

On to `COc1cccc(S(=O)(=O)N2C[C@@H](O)COC[C@H]3O[C@@H](CC(=O)N4CCOCC4)CC[C@@H]32)c1`, for which the lysis activity was 2.85%.

Turning to `CCN1[C@@H]2c3ccc(C4=CCCC4)c(=O)n3C[C@@H]2[C@@H](CO)[C@@H]1C(=O)NCc1ccccn1`, the lysis activity is 1.37%.

In the case of `Cc1noc(C)c1NC(=O)N(C)C[C@@H]1Oc2ccc(NC(=O)Nc3cccc4ccccc34)cc2CC(=O)N([C@@H](C)CO)C[C@H]1C`, the lysis activity was 41.1%.

In the case of `N#C[C@H]1[C@H](c2ccc(-c3ccccc3)cc2)[C@@H](CO)N1C(=O)Cc1ccccc1`, the lysis activity is 0.774%.

`O=C(c1ccccc1)N1CC[C@H]2[C@H](CO)Nc3ccc(-c4ccc(F)cc4)cc3[C@H]21`: the lysis activity is 21.5%.

With `CO[C@@H]1CN(C)C(=O)c2ccc(NC(=O)C3CC3)cc2OC[C@@H](C)N(CC2CCOCC2)C[C@H]1C`, the lysis activity is 61.5%.

Take `Cc1ccc(S(=O)(=O)Nc2cccc3c2O[C@@H](CN(C)CC2CCCCC2)[C@H](C)CN([C@@H](C)CO)C3=O)cc1`: the lysis activity was -1.1%.

Turning to `C[C@H]1CN([C@@H](C)CO)C(=O)c2ccccc2-c2ccccc2CO[C@H]1CN(C)S(=O)(=O)c1ccccc1C#N`, the lysis activity was 1.59%.

On to `C[C@H](CO)N1C[C@H](C)[C@@H](CN(C)C)Oc2cc(C#Cc3ccccc3)ccc2S1(=O)=O`, for which the lysis activity is 0.917%.
